The values below come from ChEMBL document CHEMBL1134272, “Enantiomeric synthesis of D- and L-cyclopentenyl nucleosides and their antiviral activity against HIV and West Nile virus” (J Med Chem, 2001).

One test deals with CCRF-CEM. Kind of test: In vitro cytotoxicity in CEM cells. Format: functional, cell-based. As to conditions: Homo sapiens.
Test [1] in a line: In vitro cytotoxicity in PBM cells. In kind it is functional, cell-based. The note with it: Homo sapiens, PBMC.
The subject of test [2] is Human immunodeficiency virus 1. Description: In vitro antiviral activity against HIV-1 in human PBM cells. In kind it is functional, organism-based. The note with it: Human immunodeficiency virus 1, PBMC.
For a further test, the system named is West Nile virus. Kind of test: In vitro antiviral activity against West Nile Virus. In kind it is functional, organism-based. In short, it runs like this:
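Lightly confluent Vero cells in 96-well plates received serial compound dilutions and then 5 CCID50 of the WNV New York isolate, with test samples in triplicate. Cells were scored visually for cytopathic effect 6 days after virus exposure. Neutral red uptake (2-3 h, 37 °C; absorbance 540 and 405 nm) was used to verify the scoring. EC50 was obtained by regression on mean ratings or on percent-of-control absorbance.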

The test system of a further test is Vero. Kind of test: In vitro cytotoxicity in vero cells. Format: functional, cell-based. The note with it: Chlorocebus sabaeus. In short, it runs like this: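 Uninfected Vero cells were treated with serial compound dilutions, with toxicity controls in duplicate at each concentration, and were scored visually 6 days later. Scoring was confirmed by neutral red uptake (2-3 h, 37 °C; absorbance 540 and 405 nm) expressed as percent of control. IC50 was obtained by regression analysis.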

The subject of test [3] is Human immunodeficiency virus 1. Kind of test: The compound was evaluated for the antiviral activity against HIV-1 in human PBM cells. Format: functional, organism-based.

Turning to `O=c1ccn([C@@H]2C=C(CO)[C@@H](O)[C@H]2O)c(=O)[nH]1`, the IC50 (with CCRF-CEM; in test [1]; with Vero) was greater than 100 µM throughout. Also, the EC50 in test [2] is greater than 100 µM; in the test with West Nile virus it was greater than 200 µM.

Take `Nc1ccn([C@H]2C=C(CO)[C@H](O)[C@@H]2O)c(=O)n1`: the IC50 (in the test on CCRF-CEM; in test [1]; in the test on Vero) was greater than 100 µM in each case. Further, the EC50 in test [2] is 58.9 µM; with West Nile virus, greater than 200 µM.

For `Nc1nc(O)c2ncn([C@@H]3C=C(CO)[C@@H](O)[C@H]3O)c2n1`, the IC50 (in the test with CCRF-CEM; in test [1]; in the test on Vero) was greater than 100 µM throughout. Moreover, the values for the EC50 (in test [2]; with West Nile virus) were greater than 100 µM and greater than 200 µM, respectively.

Turning to `OCC1=C[C@H](n2cnc3c(O)ncnc32)[C@@H](O)[C@H]1O`, the IC50 (in the test on CCRF-CEM; in test [1]; with Vero) was greater than 100 µM in each case. In addition, the EC50 is greater than 100 µM in test [2] and greater than 200 µM with West Nile virus.

For `Nc1nc(=O)n([C@@H]2C=C(CO)[C@@H](O)[C@H]2O)cc1F`, the IC50 in the test on CCRF-CEM was 51.8 µM; in test [3] (Human immunodeficiency virus 1, PBMC), 5.34 µM; in test [3] (pbm) it was 5.34 µM; in test [1], 73.7 µM; in the test on Vero, 27.4 µM. The EC50 in test [2] came out at 5.34 µM; in the test on West Nile virus, 15 µM.

Turning to `O=c1[nH]c(=O)n([C@@H]2C=C(CO)[C@@H](O)[C@H]2O)cc1F`, the IC50 (with CCRF-CEM; in test [1]; in the test with Vero) was greater than 100 µM in each case. The values for the EC50 (in test [2]; in the test on West Nile virus) were 93.1 µM and greater than 200 µM, respectively.

As for `Nc1ncnc2c1ncn2[C@H]1C=C(CO)[C@H](O)[C@@H]1O`, the IC50 (with CCRF-CEM; in test [1]; in the test on Vero) was greater than 100 µM in each case. Also, the EC50 in test [2] was greater than 100 µM; in the test with West Nile virus, greater than 200 µM.

On to `Cc1cn([C@@H]2C=C(CO)[C@@H](O)[C@H]2O)c(=O)[nH]c1=O`, for which the IC50 (in the test with CCRF-CEM; in test [1]; with Vero) was greater than 100 µM throughout. Further, the EC50 in test [2] was greater than 100 µM; with West Nile virus, greater than 200 µM.

For `Nc1nc(O)c2ncn([C@H]3C=C(CO)[C@H](O)[C@@H]3O)c2n1`, the IC50 (with CCRF-CEM; in test [1]; in the test on Vero) was greater than 100 µM in each case. The EC50 in test [2] is greater than 100 µM; in the test on West Nile virus, greater than 200 µM.

Turning to `Cc1cn([C@H]2C=C(CO)[C@H](O)[C@@H]2O)c(=O)[nH]c1=O`, the IC50 (in the test on CCRF-CEM; in test [1]; in the test with Vero) was greater than 100 µM in each case. Further, the EC50 in test [2] was greater than 100 µM; in the test on West Nile virus, greater than 200 µM.

Turning to `O=c1[nH]c(=O)n([C@H]2C=C(CO)[C@H](O)[C@@H]2O)cc1F`, the IC50 (with CCRF-CEM; in test [1]; with Vero) was greater than 100 µM throughout. In addition, the EC50 in test [2] was greater than 100 µM; in the test with West Nile virus, greater than 200 µM.

Consider `Nc1nc(=O)n([C@H]2C=C(CO)[C@H](O)[C@@H]2O)cc1F`, for which the IC50 (with CCRF-CEM; in test [1]; in the test on Vero) was greater than 100 µM in each case. In addition, the EC50 in test [2] was greater than 100 µM; with West Nile virus it was greater than 200 µM.

For the compound `O=c1ccn([C@H]2C=C(CO)[C@H](O)[C@@H]2O)c(=O)[nH]1`, the IC50 (with CCRF-CEM; in test [1]; with Vero) was greater than 100 µM throughout. In addition, the EC50 in test [2] is greater than 100 µM; with West Nile virus, greater than 200 µM.

With `OCC1=C[C@@H](n2cnc3c(O)ncnc32)[C@H](O)[C@@H]1O`, the IC50 (in the test on CCRF-CEM; in test [1]; in the test on Vero) was greater than 100 µM throughout. Besides, the results for the EC50 (in test [2]; in the test on West Nile virus) were greater than 100 µM and greater than 200 µM, respectively.

Turning to `Nc1ccn([C@@H]2C=C(CO)[C@@H](O)[C@H]2O)c(=O)n1`, the IC50 in the test with CCRF-CEM turned out to be 0.08 µM; in test [1], 6.5 µM; in the test with Vero it was 1.95 µM. Besides, the EC50 in test [2] is 0.06 µM; in the test on West Nile virus, 0.2 µM.

The compound `O=c1cnn([C@@H]2O[C@H](CO)[C@@H](O)[C@H]2O)c(=O)[nH]1` [6-AZAURIDINE] returned an EC50 in the test with West Nile virus of 1.2 µM. Besides, the IC50 in the test with Vero is greater than 100 µM.

`Nc1ncnc2c1ncn2[C@@H]1C=C(CO)[C@@H](O)[C@H]1O` [NEOPLANOCIN A]: the IC50 in the test on CCRF-CEM came out at 1.2 µM; in test [1], 44.6 µM; in the test with Vero it was 3.5 µM. The EC50 in test [2] was 0.1 µM; with West Nile virus, greater than 51 µM.

As for `Cc1cn([C@H]2C[C@H](N=[N+]=[N-])[C@@H](CO)O2)c(=O)[nH]c1=O` [ZIDOVUDINE], in test [1], the IC50 was greater than 100 µM. This compound returned an EC50 in test [2] of 0.004 µM.

For orientation: IC50 means the midpoint of a concentration-inhibition curve. A higher IC50 goes with weaker potency in that assay. What is called EC50 is the concentration needed to bring the measured effect to its halfway point. A lower EC50 goes with an effect from little substance.
